Results from different studies.
MMP2: 72 kDa type IV collagenase (MMP2, Homo sapiens, UniProt P08253)
PRKCE: Protein kinase C epsilon type (PRKCE, Homo sapiens, UniProt Q02156)
F10: Coagulation factor X (F10, Homo sapiens, UniProt P00742)

CCOC(=O)c1ccc(OC(=O)CCCCCNC(=N)N)cc1  inhibition (MMP2; enzyme activity, inhibitor; 10 µM): 26%
Cn1cc(-c2cc(F)cc(N3CCn4c(cc5c4CCCC5)C3=O)c2CO)cc(Nc2ccc(N3CCN(C4COC4)CC3)cn2)c1=O  inhibition (G protein-coupled receptor kinase 5 (GRK5, Homo sapiens, UniProt P34947); enzyme activity, inhibitor; 0.1 µM): 4%
N=C(N)c1ccc2cc(OC(=O)c3ccc(N=C(N)N)cc3)ccc2c1  inhibition (MMP2; enzyme activity, inhibitor; 10 µM): 0%
CC(C)=CCC[C@]1(C)C=Cc2c(O)c3c(c(CC=C(C)C)c2O1)O[C@]12C(=C[C@@H]4C[C@H]1C(C)(C)O[C@@]2(C/C=C(/C)C(=O)O)C4=O)C3=O  inhibition (Histone-lysine N-methyltransferase SETD7 (SETD7, Homo sapiens, UniProt Q8WTS6); cell-free assay; 10 µM): -5%
Cn1cc(-c2cccc(N3CCc4c(sc5c4CC(C)(C)C5)C3=O)c2CO)cc(Nc2ccncn2)c1=O  inhibition (G protein-coupled receptor kinase 6 (GRK6, Homo sapiens, UniProt P43250); enzyme activity, inhibitor; 1 µM): -1%
COc1cc(Nc2ncc(F)c(Nc3ccc4c(n3)NC(=O)C(C)(C)O4)n2)cc(OC)c1OC  inhibition (Epithelial discoidin domain-containing receptor 1 (DDR1, Homo sapiens, UniProt Q08345); binding, competition with immobilised ligand; 10 µM): 100%
Cc1ncc(C)n2nc(/C=C/c3nc(N4CCCC4)cc(N4CCOCC4)n3)nc12  inhibition (Prostacyclin receptor (PTGIR, Homo sapiens, UniProt P43119); cell-free assay; 10 µM): 22%
COc1ccc(S(=O)(=O)N(CC(=O)NO)CC(C)C)cc1  inhibition (MMP2; enzyme activity, inhibitor; 10 nM): 24%
C#Cc1n[nH]c2c(-c3cn([C@@H](C)c4ccccc4)c(=O)[nH]c3=O)cc(F)cc12  inhibition (PRKCE; enzyme activity, inhibitor; 0.1 µM): 7.2%
O=C(Nc1cccnn1)N1CCN([C@@H]2CCOc3cc(C(F)(F)F)ccc32)CC1  inhibition (MMP2; cell-free assay; 20 µM): 20%
C#Cc1n[nH]c2c(-c3cn(C(C)c4ccccn4)c(=O)[nH]c3=O)cc(F)cc12 (stereo not drawn)  inhibition (PRKCE; enzyme activity, inhibitor; 1 µM): 3.8%
C[C@H](C(=O)N[C@H]1COc2ccccc2[C@@H]1S(C)(=O)=O)c1ccc(F)cc1  inhibition (F10; enzyme activity, inhibitor; 10 µM): -3%
CCN(CC)CCCC[C@H](NC(=O)[C@H](CC(C)C)NC(=O)[C@H](C)NC(=O)[C@H](Cc1ccccc1)NC(=O)c1ccc(C(C)(C)C)cc1)C(=O)N[C@@H](CO)C(=O)OC  inhibition (Beta-2 adrenergic receptor (ADRB2, Homo sapiens, UniProt P07550); ligand displacement, radioligand; 10 µM): -1%
CN(C)C(=O)COC(=O)Cc1ccc(OC(=O)c2ccc(NC(=N)N)cc2)cc1  inhibition (MMP2; enzyme activity, inhibitor; 10 µM): 83%
CC(C)C[C@H](NC(=O)[C@H](Cc1ccccc1)NC(=O)c1cnccn1)B(O)O  inhibition (F10; enzyme activity, inhibitor; 33 µM): 48.8%
